# Source: PubChem (several laboratories)
# Only some compounds are listed: those with a hit (about 1.5% of all), similar ones and a draw of the others.
# APJ antagonist – APJ receptor antagonism | P35414 | CHO-K1 APJ beta-arrestin complementation, luminescence | inhibition, % at 20 µM | 330,000 compounds, 0.32% hits | AID 2521;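 active = inhibition above about 40% at 20 µM, limit read from the data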;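 note: cells challenged with 10 nM apelin-13 agonist together with compound; plate controls were apelin-13 plus DMSO wells for no effect and DMSO wells lacking apelin-13 for full effect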
# APJ agonist – agonists of human APJ apelin receptor; AID 2520; activation, % at 20 µM; 330,000 compounds, 0.11% hits; CHO-K1 APJ PathHunter beta-arrestin, luminescence; 0% DMSO wells, 100% apelin;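 active = activation more than six SD over the plate average, tested at 20 µM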;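 note: 0% = DMSO alone and 100% = apelin-13 at 10 nM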
#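 Assay system: engineered CHO-K1 APJ arrestin reporter cells; Amount: 1000 CHO-K1 reporter cells seeded per well; Dosing: one dose, 20 µM compound, 1% DMSO; Times: compound stimulation 90 min at 25 °C, detection 60 min; Measured by: luminescent beta-gal fragment complementation, chemiluminescent substrate; Read-out: APJ–arrestin association signal; Controls: DMSO vs Apelin-13 10 nM.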
# NTR1 ag – activates human neurotensin receptor 1. NTR1-U2OS beta-arrestin-GFP spot imaging, agonist mode. AID 493036. 330,000 compounds, 0.17% hits. activation, % at 20 µM. P30989;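 active = activation at or above 40% of the spot to cytoplasm intensity ratio, with at least 20 cells analyzed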;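 note: 0% = DMSO without peptide and 100% = 100 nM NTR1 peptide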
# CXCR6 inh – blocks human CXCR6 beta-arrestin recruitment. O00574. CHO-K1 PathHunter CXCR6 beta-arrestin, luminescence. inhibition, % at 20 µM. 360,000 compounds, 0.36% hits. AID 602244; in the data active = inhibition above about 34%, passing the limit was not always enough;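 note: antagonist mode with CXCL16 agonist at 10 nM final; 0% = 10 nM CXCL16 with DMSO and 100% = unstimulated wells without agonist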
# m5-HT2A agonist – agonists of mouse serotonin 5-HT2A receptor (HTR2A). 360,000 compounds, 0.66% hits. CHO-K1 mHTR2A beta-arrestin complementation, luminescence; percent of 30 µM serotonin response. activation, % at 7.6 µM. P35363;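 active = activation above a run cutoff, the mean activation of all tested compounds plus 3 SD, cut at about 14% in these data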;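 note: 0% = plate median of compound wells and 100% = 30 µM serotonin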
# Target sequence (P35363 whole entry, looked up): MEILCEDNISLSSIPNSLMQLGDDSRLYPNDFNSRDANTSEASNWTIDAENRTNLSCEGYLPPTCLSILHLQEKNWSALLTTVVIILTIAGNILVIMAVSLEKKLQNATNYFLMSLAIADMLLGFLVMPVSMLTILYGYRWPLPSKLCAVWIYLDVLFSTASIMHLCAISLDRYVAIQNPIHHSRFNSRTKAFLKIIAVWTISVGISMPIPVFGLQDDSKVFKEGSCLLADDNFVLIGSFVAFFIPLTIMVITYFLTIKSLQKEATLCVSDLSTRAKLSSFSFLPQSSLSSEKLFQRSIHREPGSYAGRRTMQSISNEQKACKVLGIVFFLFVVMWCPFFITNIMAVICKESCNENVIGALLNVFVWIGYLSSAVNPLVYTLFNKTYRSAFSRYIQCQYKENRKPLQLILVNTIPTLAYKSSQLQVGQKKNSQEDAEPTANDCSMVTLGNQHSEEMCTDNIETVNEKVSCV
# CCR6 antagonist – blocks CCL20-driven beta-arrestin recruitment at human CCR6; P51684; CHO-K1 CCR6 PathHunter beta-arrestin, luminescence, CCL20-stimulated; inhibition, % at 20 µM; 340,000 compounds, 0.49% hits;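 active = compounds whose inhibition of the agonist-driven luminescence signal at 20 µM reaches about 50%, limit read from the data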;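 note: cells stimulated with CCL20 at 14 nM final; plate controls were DMSO with CCL20 for no effect and DMSO without agonist for full effect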
# NTR1 ag conf – confirmation of agonists of human NTR1. activation, % at 20 µM. NTR1-U2OS beta-arrestin-GFP translocation imaging. shares compounds with NTR1 ag. 480 compounds, 38% hits. AID 504550;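 active = mean activation at 20 µM of at least 40%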;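 note: 0% = DMSO without peptide and 100% = 100 nM NTR1 peptide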
# Active calls of the source: *; ? = inconclusive; / = not tested or not shown.
SMILES,APJ antagonist,APJ agonist,NTR1 ag,CXCR6 inh,m5-HT2A agonist,CCR6 antagonist,NTR1 ag conf
COc1ccc(CCNc2ccc(C(CC(N)=O)NC(=O)Cc3cccc4ccccc34)cc2[N+](=O)[O-])cc1 (centres undefined),25,-6,48*,8,-4,23,10
CC(C)(C)OC(=O)NN=C(c1ccc(O)cc1)c1ccc(O)cc1,0,0,0,-20,0,3,/
O=c1[nH]c(Cc2ccccc2Cl)nc2ccccc12,9,0,-1,0,2,-1,/
CCc1ccc(NC(=O)c2ccc3c(=O)n4c(nc3c2)CCCCC4)cc1,3,-2,10,-6,-3,11,/
CCOc1cc(/C=C\[N+](=O)[O-])ccc1OCC(=O)Nc1ccccc1C,29,14,45*,27,-3,/,51*
Cn1c(SCc2ccc(F)cc2Cl)nc2ccccc2c1=O,0,-3,16,-12,-3,9,/
C[C@H](NC(=O)c1nc[nH]c1C(=O)N[C@@H](Cc1ccccc1)C(=O)OC(C)(C)C)C(=O)OCc1ccccc1,7,-1,41*,12,5,13,14
N=c1c(C(=O)NCCc2ccccc2)cc2c(=O)n3ccccc3nc2n1Cc1ccco1,28,-3,43*,22,-7,34,6
CC(=O)Nc1sc(N/N=C\c2ccc(O)cc2)nc1-c1cccs1,-18,-5,-1,4,-4,23,/
O=C(/C=C/c1c(F)cccc1Cl)c1ccc(O)cc1,-11,-1,63*,-7,-2,11,5
COc1ccccc1CNC(=O)CN(c1ccc(C)cc1)S(=O)(=O)c1c(C)n[nH]c1C,-8,-1,-1,4,1,5,/
Cn1ncc(Br)c1NC(=O)Nc1ccc(Cl)cc1,0,-3,-2,-2,-1,-2,/
COc1cccc(-c2cnc(C(O)c3ccc(Cl)c(Cl)c3)[nH]2)c1 (centres undefined),/,/,/,-4,-1,/,/
O=C1CCNc2c(Cl)cc(Cl)cc21,6,1,-1,0,-2,-6,/
CCC(COC)Oc1cc(NCc2ccccc2)c2ncn(C(C)C)c2c1 (centres undefined),-19,11,44*,-14,10,5,9
CCCCCCCCCCOC(=O)Cn1c(COc2ccc(OC)cc2)[n+](C)c2ccccc21,31,-4,50*,10,2,5,65*
O=C1N=c2ccccc2=C1c1sc(NS(=O)(=O)c2ccccc2)nc1O,22,-8,1,10,-4,14,/
CC(C)CN(C(=O)c1cccc(F)c1)c1c(N)n(CC(C)C)c(=O)[nH]c1=O,-9,-2,42*,-5,-4,10,-1
O=C(CN(C(=O)CCC(=O)Nc1nccs1)c1ccc(F)cc1)NCCc1ccccc1,-16,-2,8,8,1,20,/
COc1ccc2cc(CO)c3cc(OC)c(OC)cc3c2c1,-9,2,2,-15,-1,4,/
Cc1cc(C)cc(NC(=O)C(=S)NCc2ccccc2)c1,-3,-3,8,-2,-1,7,/
O=C(Nc1ccc2oc(-c3ccccc3F)nc2c1)c1ccc2c(c1)OCCO2,8,4,46*,-5,-3,-6,53*
CCCCCc1c2c(cc(O)c1C(=O)O)OC(=O)c1cc(C(=O)CCCC)c(OC)cc1O2,-6,-4,48*,-1,5,-7,12
COc1cc(N/N=C(\C)c2ccc(O)c(C)c2)nc(-c2ccccc2)n1,-12,-3,53*,-21,2,-14,20
O=CC1=C(c2ccccc2)Oc2ccccc2O1,12,5,44*,2,7,4,62*
SMILES,APJ antagonist,APJ agonist,NTR1 ag,CXCR6 inh,m5-HT2A agonist,CCR6 antagonist,NTR1 ag conf
C=C1C(=O)OC2C=C(CO)CCC=C(CO)CC(OC(=O)C(C)C)C12 (centres undefined),/,/,/,-6,0,7,/
CCOC(=O)[C@]12CCCC=C1N(Cc1ccc3c(c1)OCO3)C(=O)[C@H](CC(=O)NCCc1ccccc1OC)C2,/,/,/,2,-3,/,/
O=C(COCC(=O)Nc1cccc(C(F)(F)F)c1)Nc1cccc(C(F)(F)F)c1,6,-3,47*,-10,2,-10,12
CCOC(=O)c1cc(-c2ccccc2)sc1NC(=O)C(C)Sc1nnc(N)s1 (centres undefined),-4,0,44*,3,-4,0,25
CCOc1cccc(-c2nn(-c3ccccc3)cc2/C=C(/C#N)C(=O)NCCCn2ccnc2)c1,-8,-1,44*,6,-6,3,27
CC(C)(C)OC(=O)NCc1ccc(CNC(=O)c2[nH]cnc2C(=O)NCC(=O)OCc2ccccc2)cc1,6,11,56*,-8,3,-5,31
CC(C)(C)C1CCc2c(sc(NC(=O)CSc3ncn[nH]3)c2C#N)C1 (centres undefined),1,-1,41*,-6,1,-4,31
O=Cc1ccc(Sc2nnc(-c3ccccc3)o2)c([N+](=O)[O-])c1,-9,3,?,-22,0,-24,8
O=C(CC1Nc2ccccc2NC1=O)Nc1cc(Cl)cc(Cl)c1 (centres undefined),3,0,73*,-8,-4,-6,54*
CCn1ncc(CN2CCC(Oc3cc(C(=O)NC4CC4)ccc3OC)CC2)c1C,-11,9,0,1,0,5,/
CCCCn1c(SCC(=O)N2CCC(C)CC2)nc2cc(S(N)(=O)=O)ccc21,15,-4,44*,8,0,18,50*
COc1cc(C(CCN2CCCC2)c2c(OC)cc(OC)c3c(-c4ccccc4)cc(=O)oc23)cc(OC)c1OC (centres undefined),0,-2,41*,-1,-1,4,16
O=C(N/C=N/OCc1ccc(Cl)cc1Cl)NOCc1ncc(C(F)(F)F)cc1Cl,12,-4,41*,5,-4,14,12
COc1cc(N=Nc2ccccc2C(=O)O)ccc1O,9,-5,2,17,1,23,/
